Measured values reported in PubChem BioAssay.
For part of these data: Potency and affinity values are given separately. The source made the active and inactive calls.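 Rule for the calls, unless noted: active = active in primary screen and both duplicates, each dropping signal beyond three positive-control SD with fluorescence still positive; inactive = the rest.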

The compounds below were run against Short transient receptor potential channel 4 (Mus musculus) (UniProt Q9QUQ5) (assay: mouse TRPC4 channel inhibitors, dose response, cell-based, HEK293 TRPC4/mu-opioid, Fluo-4 calcium (AID 434942;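 active = primary screen inhibitor hit that blocks the TRPC4 channel at some tested dose, yielding a dose curve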)). Conditions: HEK293 TRPC4/mu-opioid cells, DAMGO-evoked Fluo-4 calcium ratio; series mostly up to 20 µM; ratio response (lower = inhibition): at the top concentration.
Chain of Short transient receptor potential channel 4 (Mus musculus) (Q9QUQ5 whole entry, looked up): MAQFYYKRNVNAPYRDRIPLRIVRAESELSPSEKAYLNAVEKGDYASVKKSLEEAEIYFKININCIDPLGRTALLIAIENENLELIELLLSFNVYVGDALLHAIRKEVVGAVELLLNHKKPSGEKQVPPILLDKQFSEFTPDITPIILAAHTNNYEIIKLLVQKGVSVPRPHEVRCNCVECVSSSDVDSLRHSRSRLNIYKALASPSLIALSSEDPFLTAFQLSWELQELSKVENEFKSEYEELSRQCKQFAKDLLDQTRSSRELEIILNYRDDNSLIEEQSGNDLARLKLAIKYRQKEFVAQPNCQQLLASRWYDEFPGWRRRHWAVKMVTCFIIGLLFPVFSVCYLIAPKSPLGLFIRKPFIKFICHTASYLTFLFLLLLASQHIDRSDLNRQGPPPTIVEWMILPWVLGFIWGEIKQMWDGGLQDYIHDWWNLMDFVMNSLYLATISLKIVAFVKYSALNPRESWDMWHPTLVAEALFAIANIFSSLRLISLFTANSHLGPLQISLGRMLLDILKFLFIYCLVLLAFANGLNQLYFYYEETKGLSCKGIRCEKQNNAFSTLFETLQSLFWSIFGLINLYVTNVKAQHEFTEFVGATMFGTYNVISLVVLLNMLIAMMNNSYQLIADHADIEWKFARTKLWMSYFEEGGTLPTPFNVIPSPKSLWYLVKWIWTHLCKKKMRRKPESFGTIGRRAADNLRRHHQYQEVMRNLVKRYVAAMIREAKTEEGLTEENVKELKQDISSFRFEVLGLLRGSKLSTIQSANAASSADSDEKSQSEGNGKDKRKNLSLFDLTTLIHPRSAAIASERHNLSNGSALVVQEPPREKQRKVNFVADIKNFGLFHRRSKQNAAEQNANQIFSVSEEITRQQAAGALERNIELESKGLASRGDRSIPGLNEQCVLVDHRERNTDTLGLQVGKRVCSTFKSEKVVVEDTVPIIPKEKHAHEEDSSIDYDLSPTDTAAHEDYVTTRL

Ratio response (lower = inhibition), inactive:
Clc1ccc(N=C2SCC3CCCCN23)cc1 (stereo not drawn) 99.1
O=S(=O)(c1ccc(Oc2ccc(Br)cc2)cc1)N1CCOCC1 28.1
O=S(=O)(Nc1ccc(S(=O)(=O)Nc2cccc3ccccc23)cc1)c1ccccc1 29.9
COc1ccc(N(C(=O)c2snc(C(N)=O)c2N)C(C(=O)NC2CCCCC2)c2ccc(C)o2)c(OC)c1 (stereo not drawn) 17.5
Cc1ccc(S(=O)(=O)Nc2ccc(N=Nc3ccc(O)cc3)cc2)cc1 19
O=C(c1ccccc1)c1coc2ccc(O)c(CN3CCOCC3)c12 17.4
CCOc1ccc(N=CNc2ccc(OCC)cc2)cc1 105
COCCSc1ccccc1C(=O)N1CCC(Cc2ccccc2)CC1 93.8
O=C(c1ccccc1F)N1CCN(c2ccc([N+](=O)[O-])c3cccnc23)CC1 93.5
Cc1ccc(NS(=O)(=O)c2cc(C(=O)N3CCc4ccccc4C3)ccc2Cl)cc1 57.3
CCn1cc(CN2CCC(n3nccc3NC(=O)CCOc3ccccc3)CC2)c(C)n1 1.44
CCN1CCN(c2ccc(S(=O)(=O)N3CCCCC3)cc2NC(=O)COc2cc(C)ccc2Cl)CC1 133
CN(C)CCCCOc1cccc(Br)c1 78.3
CC(C)c1ccc(C(C)NCCS(=O)(=O)c2ccc(Br)cc2)cc1 (stereo not drawn) 51.3
COc1cc2c(C(=O)N3CCN(C)CC3)c(CSc3ccccc3)n(C)c2cc1Br 63.3
Cc1c(N2C(=O)/C(=C/c3ccccc3)SC2=S)c(=O)n(-c2ccccc2)n1C 20.4
Cc1n[nH]c(C)c1Cc1c(F)cccc1Cl 29.7
O=C(Nc1ccc([N+](=O)[O-])cn1)C1CCCCC1 43.8
O=c1[nH][nH]c(-c2ccccc2)c1C=Nc1ccc(F)cc1F 134
COc1ccccc1C1/C(=C(\O)c2ccc3c(c2)OCCO3)C(=O)C(=O)N1Cc1cccnc1 (stereo not drawn) 29.2
CCN(CC)CCSc1nnc2c3ccccc3n(Cc3ccccc3)c2n1 3.23
CCCn1c(SCC(=O)N2c3ccccc3Sc3ccccc32)nc2c1c(=O)n(C)c(=O)n2C 96.8

Each compound was assayed against Short transient receptor potential channel 6 (Mus musculus) (UniProt Q61143) (assay: inhibition of mouse TRPC6 channel, confirmation, selectivity assay for TRPC4 inhibitor project, cell-based, HEK293, membrane potential dye, duplicate (AID 434948)). Conditions: HEK293 TRPC6, membrane potential dye fluorescence, at 10 µM, stimulated with maximal-effect acetylcholine; hits give high values.
Chain of Short transient receptor potential channel 6 (Mus musculus) (Q61143 whole entry, looked up): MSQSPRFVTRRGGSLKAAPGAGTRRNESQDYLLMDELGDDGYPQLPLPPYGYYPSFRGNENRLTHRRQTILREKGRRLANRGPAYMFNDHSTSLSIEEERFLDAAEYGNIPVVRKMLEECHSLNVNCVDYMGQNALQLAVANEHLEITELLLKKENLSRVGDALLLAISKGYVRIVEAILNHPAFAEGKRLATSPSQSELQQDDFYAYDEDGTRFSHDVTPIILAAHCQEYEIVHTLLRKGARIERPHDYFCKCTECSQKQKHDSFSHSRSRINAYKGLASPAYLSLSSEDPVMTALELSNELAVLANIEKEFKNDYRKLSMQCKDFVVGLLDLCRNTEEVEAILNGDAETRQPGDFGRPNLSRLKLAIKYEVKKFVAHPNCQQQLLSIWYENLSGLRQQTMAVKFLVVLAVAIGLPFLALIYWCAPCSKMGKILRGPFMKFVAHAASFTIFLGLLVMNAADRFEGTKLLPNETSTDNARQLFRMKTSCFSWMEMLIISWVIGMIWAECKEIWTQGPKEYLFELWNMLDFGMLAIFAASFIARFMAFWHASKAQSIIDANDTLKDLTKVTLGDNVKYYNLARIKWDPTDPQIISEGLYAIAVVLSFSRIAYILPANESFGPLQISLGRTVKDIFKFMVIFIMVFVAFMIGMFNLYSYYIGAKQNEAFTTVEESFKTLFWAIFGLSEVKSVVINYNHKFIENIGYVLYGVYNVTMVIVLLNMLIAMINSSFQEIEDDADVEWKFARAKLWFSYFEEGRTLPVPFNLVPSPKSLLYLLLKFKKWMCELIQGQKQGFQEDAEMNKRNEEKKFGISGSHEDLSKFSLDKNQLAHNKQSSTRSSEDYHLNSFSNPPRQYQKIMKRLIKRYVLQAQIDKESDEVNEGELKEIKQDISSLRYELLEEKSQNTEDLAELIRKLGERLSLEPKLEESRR
Method in brief: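 Times: 45 min RT dye load, 110 s compound, 110 s agonist read | Assay system: HEK293 cells expressing mouse TRPC6 channel | Detection: Kinetic membrane potential dye fluorescence | Replicates: Duplicate testing | Read-out: Control-normalized integrated fluorescence ratio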

outcome, inactive:
COc1cc(/C=C2\C(=N)N3N=C(S(C)(=O)=O)SC3=NC2=O)ccc1OC(=O)c1cccs1
c1ccc(CN2CCN(c3nc4ccccc4s3)CC2)cc1
COc1ccccc1N(C(=O)c1snc(C(N)=O)c1N)C(C(=O)NCc1ccccc1)c1ccc(O)cc1 (stereo not drawn)
Cc1ccc(SC(CC(=O)c2ccc(C(C)(C)C)cc2)C(=O)O)cc1 (stereo not drawn)
COc1ccc(C2CC(=O)c3cnc(N4CCN(Cc5ccccc5)CC4)nc3C2)cc1 (stereo not drawn)
CC(=O)Nc1ccc(S(=O)(=O)N2CCN(CCCOc3cc(C)ccc3C)CC2)cc1
COc1cc(/C=C/C(=O)OCC(=O)Nc2c(C)n(C)n(-c3ccccc3)c2=O)ccc1OCC#N
Cc1cc2oc(C(=O)N(Cc3ccco3)C3CCS(=O)(=O)C3)cc(=O)c2cc1Cl (stereo not drawn)
CCOCCCn1cnc2c(c1=O)c1nc3ccccc3nc1n2-c1ccc(C)cc1
O=C(c1ccccc1F)N1CCN(c2ccc([N+](=O)[O-])cc2-n2cccc2)CC1
CN(CC(=O)Nc1ccc(F)cc1)C(=O)COC(=O)c1ccccc1
O=C(NC1CC1)c1ccc2c(c1)N(Cc1ccc(Cl)cc1)CCS2
O=C(Nc1ccc2c(c1)OCO2)c1cnn2cccnc12
CCc1nc2ccccc2n1Cc1ccccc1F
CN(Cc1ccco1)C(=O)Cn1ncc2c([nH]c3ccccc32)c1=O
CN1CCN(NC(=O)Nc2cc(Cl)cc(Cl)c2)CC1
Cc1ccc2nc(C(=O)N3CCc4c([nH]c5ccccc45)C3c3ccccn3)cn2c1 (stereo not drawn)
Clc1ccc(N=C2SCC3CCCCN23)cc1 (stereo not drawn)
O=S(=O)(c1ccc(Oc2ccc(Br)cc2)cc1)N1CCOCC1
O=S(=O)(Nc1ccc(S(=O)(=O)Nc2cccc3ccccc23)cc1)c1ccccc1
COc1ccc(N(C(=O)c2snc(C(N)=O)c2N)C(C(=O)NC2CCCCC2)c2ccc(C)o2)c(OC)c1 (stereo not drawn)
Cc1ccc(S(=O)(=O)Nc2ccc(N=Nc3ccc(O)cc3)cc2)cc1
O=C(c1ccccc1)c1coc2ccc(O)c(CN3CCOCC3)c12
CCOc1ccc(N=CNc2ccc(OCC)cc2)cc1
COCCSc1ccccc1C(=O)N1CCC(Cc2ccccc2)CC1
O=C(c1ccccc1F)N1CCN(c2ccc([N+](=O)[O-])c3cccnc23)CC1
